Reference: ChEMBL document CHEMBL1914412, “Molecular modeling study and synthesis of novel dicationic flexible triaryl guanidines and imidamides as antiprotozoal agents” (Eur J Med Chem, 2011)

How the values were obtained:
Nucleic Acid = test: Binding affinity to poly(dA-dT) DNA assessed as change in melting temperature at compound/polynucleotide ratio 0.3 in MES10 buffer by spectrophotometry; format: nucleic-acid assay
[1] = tested on: Trypanosoma brucei rhodesiense; test: Antitrypanosomal activity against Trypanosoma brucei rhodesiense STIB900 after 72 hrs using alamar blue staining by microplate fluorometric analysis; format: functional, organism-based; settings: STIB900, 72 h
Outline: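 STIB 900 trypanosome suspension with serial drug dilutions, 37 °C, 5% CO₂, 72 h; Alamar Blue added and incubation continued 2–4 h. Two independent runs, each in duplicate.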

Plasmodium falciparum [2] = test: Antiplasmodial activity against Plasmodium falciparum K1 infected in human red blood cells assessed as [3H]hypoxanthine incorporation after 48 hrs by liquid scintillation counting; format: functional, organism-based
[3] = Selectivity index, ratio of IC50 for Trypanosoma brucei rhodesiense STIB900 to IC50 for Plasmodium falciparum K1; format: functional
L6 = test: Cytotoxicity against rat L6 cells after 72 hrs by alamar blue staining-based microplate fluorometric analysis; format: cell-based; settings: L6, 72 h
[4] = Ratio of IC50 for compound to IC50 for pentamidine for rat L6 cells; format: cell-based; settings: read-out: Ratio IC50
Plasmodium falciparum [5] = test: Ratio of IC50 for pentamidine to IC50 for compound for Plasmodium falciparum K1; format: functional

Structure (SMILES) | ΔTm (Nucleic Acid) | IC50 [1] | IC50 (Plasmodium falciparum [2]) | Ratio IC50 [3] | IC50 (L6) | selectivity ratio [4] | Ratio IC50 (Plasmodium falciparum [5])
N=C(Nc1ccc(Oc2ccc(Oc3ccc(NC(=N)c4ccc(-c5ccccc5)cc4)cc3)cc2)cc1)c1ccc(-c2ccccc2)cc1 | 0.1 °C | 612 nM | 63.3 nM | 9.6 | > 120 µM | 60 | 
N=C(Nc1ccc(Oc2cccc(Oc3ccc(NC(=N)c4ccccc4)cc3)c2)cc1)c1ccccc1 | 2 °C | 1040 nM | 251 nM | 4.2 | 0.9 µM | 0.43 | 
C/N=C(/N)Nc1ccc(Oc2ccc(Oc3ccc(N/C(N)=N/C)cc3)cc2)cc1.Cl.Cl | 0.8 °C | 155 nM | 14.1 nM | 11 | 57.3 µM | 27 | 3.3
N=C(N)Nc1ccc(Oc2cccc(Oc3ccc(NC(=N)N)cc3)c2)cc1 | 1.1 °C | 171 nM | 27 nM | 6.3 | 10.6 µM | 5 | 
N=C(Nc1ccc(Oc2cccc(Oc3ccc(NC(=N)c4ccc(-c5ccccc5)cc4)cc3)c2)cc1)c1ccc(-c2ccccc2)cc1 | 0 °C | 82300 nM | 4700 nM | 17 | 9.1 µM | 4.3 | 
N=C(Nc1ccc(Oc2ccc(Oc3ccc(NC(=N)C4CCCCC4)cc3)cc2)cc1)C1CCCCC1 | 2.1 °C | 427 nM | 259 nM | 1.6 | 3.1 µM | 1.5 | 
C/N=C(\N)Nc1ccc(Oc2cccc(Oc3ccc(N/C(N)=N/C)cc3)c2)cc1.Cl.Cl | 0.1 °C | 318 nM | 21.5 nM | 14.8 | 45.7 µM | 22 | 2.2
CC(C)(C)c1ccc(C(=N)Nc2ccc(Oc3ccc(Oc4ccc(NC(=N)c5ccc(C(C)(C)C)cc5)cc4)cc3)cc2)cc1 | 0 °C | 400 nM | 60 nM | 6.7 | 1.5 µM | 0.71 | 
CC(C)/N=C(\N)Nc1ccc(Oc2ccc(Oc3ccc(N/C(N)=N/C(C)C)cc3)cc2)cc1.Cl.Cl | 0 °C | 160 nM | 17.2 nM | 9.3 | 19.6 µM | 9.3 | 2.7
N=C(N)Nc1ccc(Oc2ccc(Oc3ccc(NC(=N)N)cc3)cc2)cc1 | 2.1 °C | 151 nM | 26.5 nM | 5.7 | 11.6 µM | 5.5 | 
N=C(Nc1ccc(Oc2cccc(Oc3ccc(NC(=N)C4CCCCC4)cc3)c2)cc1)C1CCCCC1 | 0 °C | 395 nM | 307 nM | 1.3 | 3.9 µM | 1.9 | 
N=C(Nc1ccc(Oc2ccc(Oc3ccc(NC(=N)c4ccccc4)cc3)cc2)cc1)c1ccccc1 | 5 °C | 863 nM | 71.5 nM | 12.1 | 2.8 µM | 1.3 | 
CC(C)/N=C(\N)Nc1ccc(Oc2cccc(Oc3ccc(N/C(N)=N/C(C)C)cc3)c2)cc1.Cl.Cl | 0 °C | 155 nM | 38.2 nM | 4.1 | 82.1 µM | 39 | 1.2
CC(C)(C)c1ccc(C(=N)Nc2ccc(Oc3cccc(Oc4ccc(NC(=N)c5ccc(C(C)(C)C)cc5)cc4)c3)cc2)cc1 | 0 °C | 2780 nM | 627 nM | 4.4 | 81.4 µM | 39 | 
